Columns and labels:
[1] = pharmacokinetic analysis, DIPG mice models; cited from earlier work
[2] = system: IGF1R/IR; assay: microPET imaging in rats; type: in vivo, Sprague-Dawley rats; conditions: time frames 1-10 min and 81-90 min, tail vein injection
In short: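 Anaesthetised male Sprague-Dawley rats (N = 2) were imaged on an Inveon microPET after tail-vein injection of 0.2 ± 0.05 mCi 18F-labelled test compound in 5% ethanol/normal saline, with acquisition starting at injection. A 68Ge transmission scan provided attenuation correction. List-mode data were collected for 90 min, Fourier-rebinned, reconstructed by filtered back-projection and expressed as nCi/cc. Coronal images were summed 0–10 and 81–90 min. ROI time-activity curves covered heart, muscles and brain.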

[3] = system: IGF1R/IR; assay: biodistribution in rats 120 min post injection; type: in vivo, Sprague-Dawley rats
[4] = system: IGF1R/IR; assay: microPET imaging in mice; type: in vivo, C57BL/6 mice
In short: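 Male C57BL/6 mice (N = 2) under anaesthesia on an Inveon microPET. The 18F-labelled test compound was formulated in 5% ethanol/normal saline and sterile-filtered. 0.2 ± 0.05 mCi was given via tail vein at the start of acquisition. A 68Ge transmission scan was used for attenuation correction. List-mode data were collected for 60 min, Fourier-rebinned, reconstructed by filtered back-projection and expressed as nCi/cc. Images were summed 0–10 and 0–60 min. ROI time-activity curves were drawn for brain, heart, muscle and thalamus.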

[5] = system: IGF1R; conditions: autoradiography; cited from earlier work

radioligand accumulation in brain [2] | binding in lung [3] | binding in spleen [3] | binding in stomach [3] | bone uptake ([18F]defluorination) [3] | radioactivity in brain [3] | uptake in heart [3] | uptake in large intestine [3] | uptake in liver [3] | uptake in pancreas [3] | uptake in small intestine [3] | brain activity of the radiotracer ([4]; microPET) | uptake in heart ([4]; microPET) | uptake in muscles ([4]; microPET) | time of peak brain level of activity post-injection ([4]; microPET time activity curves) | SMILES | concentration in tumor tissue [1] | binding in grade IV glioblastoma (GBM) in comparison to control brain tissues [5] [times]
 |  |  |  |  |  |  |  |  |  |  |  |  |  |  | C[C@@]1(C(=O)Nc2ccc(F)nc2)CCCN1c1nc(Nc2cc(C3CC3)n[nH]2)c2cccn2n1 [BMS-754807] | low concentration | 
negligible | negligible binding | negligible binding | low binding | no bone uptake | low levels of radioactivity | significant uptake | moderate uptake | moderate uptake | significant uptake | unusually higher uptake | no noticeable brain activity | High uptake | High uptake | less than 1 min | C[C@@]1(C(=O)Nc2ccc([18F])nc2)CCCN1c1nc(Nc2cc(C3CC3)[nH]n2)c2cccn2n1 [[^18F]BMS-754807] |  | 5.25
